Assay results from ChEMBL document CHEMBL1138590, “Discovery of novel dihydro-9,10-ethano-anthracene carboxamides as glucocorticoid receptor modulators” (Bioorg Med Chem Lett, 2009).

Legend:
[1] = molecular target: T1, Glucocorticoid receptor (Homo sapiens, UniProt P04150); assay: Displacement of FITC-dexamethasone from human recombinant glucocorticoid receptor alpha by fluorescence polarization assay
T1 sequence (P04150 whole entry): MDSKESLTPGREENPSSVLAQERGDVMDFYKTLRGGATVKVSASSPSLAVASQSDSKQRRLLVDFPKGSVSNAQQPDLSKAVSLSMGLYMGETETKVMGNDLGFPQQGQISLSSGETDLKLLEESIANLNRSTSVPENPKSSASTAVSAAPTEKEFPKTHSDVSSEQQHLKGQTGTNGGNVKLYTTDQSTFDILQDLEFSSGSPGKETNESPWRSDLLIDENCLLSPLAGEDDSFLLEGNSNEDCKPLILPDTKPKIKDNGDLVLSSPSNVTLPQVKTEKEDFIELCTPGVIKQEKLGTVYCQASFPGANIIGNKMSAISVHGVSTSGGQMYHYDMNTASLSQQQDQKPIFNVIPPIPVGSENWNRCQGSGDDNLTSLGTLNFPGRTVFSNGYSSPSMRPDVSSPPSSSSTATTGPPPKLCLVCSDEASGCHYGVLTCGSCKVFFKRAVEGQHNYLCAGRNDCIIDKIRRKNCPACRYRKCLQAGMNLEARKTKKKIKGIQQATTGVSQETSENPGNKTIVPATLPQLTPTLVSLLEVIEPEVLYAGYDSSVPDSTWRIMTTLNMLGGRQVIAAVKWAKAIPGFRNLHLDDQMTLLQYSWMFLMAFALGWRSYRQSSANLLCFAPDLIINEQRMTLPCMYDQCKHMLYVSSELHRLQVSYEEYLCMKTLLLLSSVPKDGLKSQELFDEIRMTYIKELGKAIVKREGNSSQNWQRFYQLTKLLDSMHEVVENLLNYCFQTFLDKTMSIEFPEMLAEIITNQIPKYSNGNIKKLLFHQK

[2] = molecular target: T1, Glucocorticoid receptor; assay: Transrepression activity at GR in PMA-stimulated human A549 cells assessed as inhibition of AP1 response element-induced luciferase reporter gene activity; format: cell-based
[3] = molecular target: T1, Glucocorticoid receptor; assay: Transrepression activity at GR in IL-1-beta-stimulated human A549 cells assessed as inhibition of NF-kappaB-dependent E-selectin transcription by luciferase reporter gene assay; format: cell-based
[4] = molecular target: T1, Glucocorticoid receptor; assay: Agonist activity at GR ligand binding domain expressed in human NP1 cells assessed as glucocorticoid response element transactivation by GAL4 luciferase reporter gene assay; format: cell-based
[5] = molecular target: T2, Progesterone receptor (Homo sapiens, UniProt P06401); assay: Displacement of […] from progesterone receptor by fluorescence polarization assay
T2 sequence (P06401 whole entry): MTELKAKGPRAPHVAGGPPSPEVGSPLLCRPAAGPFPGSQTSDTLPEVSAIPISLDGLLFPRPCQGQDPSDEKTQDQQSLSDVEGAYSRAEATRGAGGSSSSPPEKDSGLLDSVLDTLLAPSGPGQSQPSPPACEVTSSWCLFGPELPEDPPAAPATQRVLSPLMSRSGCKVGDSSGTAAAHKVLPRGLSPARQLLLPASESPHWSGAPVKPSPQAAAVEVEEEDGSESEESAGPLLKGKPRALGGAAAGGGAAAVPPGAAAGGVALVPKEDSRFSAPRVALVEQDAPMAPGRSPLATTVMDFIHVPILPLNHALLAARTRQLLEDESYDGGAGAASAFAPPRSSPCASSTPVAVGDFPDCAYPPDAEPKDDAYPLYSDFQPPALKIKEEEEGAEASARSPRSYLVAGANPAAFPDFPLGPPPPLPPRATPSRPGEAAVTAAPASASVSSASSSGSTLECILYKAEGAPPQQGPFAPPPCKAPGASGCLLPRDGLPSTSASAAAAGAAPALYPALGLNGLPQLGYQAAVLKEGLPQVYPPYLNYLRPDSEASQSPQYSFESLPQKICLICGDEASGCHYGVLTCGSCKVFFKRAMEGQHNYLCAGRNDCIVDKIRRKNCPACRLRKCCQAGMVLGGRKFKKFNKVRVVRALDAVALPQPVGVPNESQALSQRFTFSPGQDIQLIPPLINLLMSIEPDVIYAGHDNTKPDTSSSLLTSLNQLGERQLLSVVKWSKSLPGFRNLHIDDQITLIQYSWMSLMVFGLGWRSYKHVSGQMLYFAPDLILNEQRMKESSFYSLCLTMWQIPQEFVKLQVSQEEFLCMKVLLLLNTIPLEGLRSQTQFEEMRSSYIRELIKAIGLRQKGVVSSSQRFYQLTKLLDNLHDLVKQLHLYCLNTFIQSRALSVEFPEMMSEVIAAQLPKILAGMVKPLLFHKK
Summary of the method: (§1)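 Fluorescence polarization competition binding: the test compound competes with a fluorescently labelled ligand for binding to the full-length receptor or its ligand-binding domain. IC50 is fitted from the polarization signal with a four-parameter logistic equation. Ki is derived by Cheng–Prusoff, Ki = IC50/(1 + ligand concentration/Kd). Values are means of duplicate experiments.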

[6] = molecular target: T3, Estrogen receptor (Homo sapiens, UniProt P03372); assay: Displacement of […] from estrogen receptor alpha by fluorescence polarization assay; summary of the method: as §1
T3 sequence (P03372 whole entry): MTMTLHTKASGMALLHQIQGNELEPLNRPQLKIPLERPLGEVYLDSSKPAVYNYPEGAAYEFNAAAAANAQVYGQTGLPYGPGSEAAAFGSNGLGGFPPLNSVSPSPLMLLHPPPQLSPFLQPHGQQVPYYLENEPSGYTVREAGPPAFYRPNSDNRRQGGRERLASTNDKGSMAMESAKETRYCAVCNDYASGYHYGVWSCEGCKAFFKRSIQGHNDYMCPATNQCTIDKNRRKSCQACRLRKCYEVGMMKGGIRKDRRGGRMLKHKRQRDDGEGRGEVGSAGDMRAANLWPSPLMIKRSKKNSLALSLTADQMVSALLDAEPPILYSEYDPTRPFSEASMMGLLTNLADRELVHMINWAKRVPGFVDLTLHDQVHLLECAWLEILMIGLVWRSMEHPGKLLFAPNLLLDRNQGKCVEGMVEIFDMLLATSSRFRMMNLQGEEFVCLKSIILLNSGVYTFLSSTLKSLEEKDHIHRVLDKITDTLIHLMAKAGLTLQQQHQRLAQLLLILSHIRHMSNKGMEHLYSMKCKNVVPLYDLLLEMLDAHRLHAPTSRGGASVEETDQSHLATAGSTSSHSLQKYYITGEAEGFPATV

[7] = molecular target: T4, Androgen receptor (Homo sapiens, UniProt P10275); assay: Displacement of fluorescently labeled ligand from androgen receptor by fluorescence polarization assay
T4 sequence (P10275 whole entry): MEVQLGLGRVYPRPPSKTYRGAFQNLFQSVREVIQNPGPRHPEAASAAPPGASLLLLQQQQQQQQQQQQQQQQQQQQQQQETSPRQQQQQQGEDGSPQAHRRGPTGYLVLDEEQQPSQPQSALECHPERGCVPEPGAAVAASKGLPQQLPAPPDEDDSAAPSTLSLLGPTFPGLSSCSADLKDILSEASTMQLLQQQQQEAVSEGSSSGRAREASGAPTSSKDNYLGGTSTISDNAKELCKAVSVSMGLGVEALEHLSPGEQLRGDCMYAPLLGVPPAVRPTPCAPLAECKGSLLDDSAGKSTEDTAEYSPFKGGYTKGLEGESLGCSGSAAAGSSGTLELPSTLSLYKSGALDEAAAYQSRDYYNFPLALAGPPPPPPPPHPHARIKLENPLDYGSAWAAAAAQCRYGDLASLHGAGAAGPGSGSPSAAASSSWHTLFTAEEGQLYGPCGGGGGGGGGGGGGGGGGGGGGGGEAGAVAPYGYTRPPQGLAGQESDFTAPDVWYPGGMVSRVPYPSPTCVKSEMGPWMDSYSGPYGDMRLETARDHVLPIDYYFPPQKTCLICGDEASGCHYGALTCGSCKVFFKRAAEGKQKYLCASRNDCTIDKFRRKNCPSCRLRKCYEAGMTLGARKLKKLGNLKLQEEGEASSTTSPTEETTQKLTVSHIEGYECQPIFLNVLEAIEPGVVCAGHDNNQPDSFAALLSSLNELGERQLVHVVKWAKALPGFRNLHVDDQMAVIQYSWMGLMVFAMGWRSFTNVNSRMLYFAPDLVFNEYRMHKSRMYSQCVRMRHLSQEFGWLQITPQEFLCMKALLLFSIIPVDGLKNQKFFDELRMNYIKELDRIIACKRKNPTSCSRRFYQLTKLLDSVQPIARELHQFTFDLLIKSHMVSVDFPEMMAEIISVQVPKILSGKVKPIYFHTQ

[8] = Selectivity for human recombinant glucocorticoid receptor alpha over androgen receptor
[9] = Selectivity for human recombinant glucocorticoid receptor alpha over estrogen receptor alpha
[10] = molecular target: T5, Mineralocorticoid receptor (Homo sapiens) (UniProt P08235); assay: Antagonist activity at mineralocorticoid receptor in human A549 cells assessed as inhibition of 1.25 nM aldosterone-induced effect at 0.1 uM; format: functional, cell-based
T5 sequence (whole entry): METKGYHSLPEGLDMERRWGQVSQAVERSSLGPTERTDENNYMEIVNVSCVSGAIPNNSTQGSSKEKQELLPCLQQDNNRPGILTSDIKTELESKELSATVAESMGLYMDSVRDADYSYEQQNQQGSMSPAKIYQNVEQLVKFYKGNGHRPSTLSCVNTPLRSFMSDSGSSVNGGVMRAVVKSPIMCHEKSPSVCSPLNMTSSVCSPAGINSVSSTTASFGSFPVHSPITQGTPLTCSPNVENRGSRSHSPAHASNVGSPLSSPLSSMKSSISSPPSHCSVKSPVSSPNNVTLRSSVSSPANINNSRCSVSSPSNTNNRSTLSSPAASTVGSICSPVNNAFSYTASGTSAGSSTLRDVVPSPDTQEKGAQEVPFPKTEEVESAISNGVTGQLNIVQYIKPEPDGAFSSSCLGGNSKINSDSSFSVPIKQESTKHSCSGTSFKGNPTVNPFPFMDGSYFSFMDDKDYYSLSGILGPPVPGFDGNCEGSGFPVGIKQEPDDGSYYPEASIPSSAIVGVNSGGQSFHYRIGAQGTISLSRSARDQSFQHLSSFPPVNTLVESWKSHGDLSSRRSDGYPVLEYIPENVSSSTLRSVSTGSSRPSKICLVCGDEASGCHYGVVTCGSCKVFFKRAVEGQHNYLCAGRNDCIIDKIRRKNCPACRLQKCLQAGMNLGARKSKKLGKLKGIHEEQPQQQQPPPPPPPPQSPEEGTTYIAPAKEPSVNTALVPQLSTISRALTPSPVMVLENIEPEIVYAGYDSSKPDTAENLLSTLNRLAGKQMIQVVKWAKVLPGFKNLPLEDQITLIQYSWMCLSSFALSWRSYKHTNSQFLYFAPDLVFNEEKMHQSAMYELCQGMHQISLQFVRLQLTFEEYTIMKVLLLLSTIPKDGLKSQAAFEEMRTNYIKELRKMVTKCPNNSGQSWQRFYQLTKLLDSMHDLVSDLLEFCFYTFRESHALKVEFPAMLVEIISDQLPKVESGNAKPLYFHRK

[11] = Selectivity for human recombinant glucocorticoid receptor alpha over progesterone receptor

| Structure (SMILES) | Ki [1] [nM] | EC50 [2] [nM] | EC50 [3] [nM] | EC50 [4] [nM] | Ki [5] [nM] | Ki [6] [nM] | Ki [7] [nM] | fold change (FC) [8] | fold change (FC) [9] | inhibition [10] [%] | fold change (FC) [11] |
| --- | --- | --- | --- | --- | --- | --- | --- | --- | --- | --- | --- |
| CC12CC(C)(C(=O)Nc3nccs3)C(c3ccccc31)c1ccccc12 (stereo in doubt; 17a) | 1 | 5.3 | 1.4 | 117 | 31 | > 5000 | 2900 |  |  |  |  |
| CC1(C(=O)Nc2nccs2)CC2c3ccccc3C1c1ccccc12 (configuration not stated) | 2.9 | 268 | 30.7 | > 10000 |  |  |  | > 1000 | > 1000 |  |  |
| Cc1cnc(NC(=O)C2(C)CC3c4ccccc4C2c2ccccc23)s1 (single isomer, unassigned; isomer A) [listing 1 of 2 here] | 4.1 | 345 |  |  | > 10000 | > 5000 | > 10000 |  |  |  |  |
| CC12CC(C)(C(=O)Nc3nncs3)C(c3ccccc31)c1ccccc12 (single isomer, unassigned; isomer A) | 1.3 | 11.4 | 8.3 | 111 | 35 | > 5000 | 9300 |  |  |  |  |
| Cc1cnc(NC(=O)C2(C)CC3c4ccccc4C2c2ccccc23)s1 (single isomer, unassigned; isomer A) [listing 2 of 2 here] |  |  |  |  |  |  |  |  |  | 5 | > 2500 |
